Results on five compounds are retold here after ChEMBL document CHEMBL1909617, “Bioactive dammarane-type saponins from Operculina turpethum” (J Nat Prod, 2011).

Data set [1] is described as follows: Cytotoxicity against human embryo L02 cells assessed as cell viability after 48 hrs by MTT assay. It counts as cell-based. Particulars: read-out: MTD. The essentials: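 Human embryo liver L-02 cells in RPMI-1640 with 10% heat-inactivated FBS, penicillin, streptomycin and L-glutamine, seeded at 2 × 10^4 cell/mL and grown 24 h at 37 C, 5% CO2. Medium replaced by serial dilutions of compound (from 1 mg/mL DMSO stock), 48 h exposure. MTT added for 4 h, formazan dissolved in DMSO, OD 570 nm. Viability = OD(compound)/OD(control) × 100; maximum nontoxic concentration derived.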
(In general: Tetrazolium assays rely on reduction of a dye to a coloured formazan, in cell work by metabolically active cells.)

The nature of data set [2]: Cytoprotective activity in human embryo L02 cells assessed as inhibition of D-galactosamine-induced cytotoxicity at 12.5 ug/ml treated for 1 hr prior to D-galactosamine challenge measured after 48 hrs by MTT assay relative to control. The data set is classed as functional. In short, it runs like this:
(§1)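 L-02 human embryo liver cells in RPMI-1640 with 10% heat-inactivated FBS, penicillin, streptomycin, L-glutamine; seeded 2 × 10^4 cells/mL, grown 24 h at 37 °C, 5% CO2. Fresh medium with compound (diluted from 1 mg/mL DMSO stock) for 1 h, then 5 mM D-GalN for 48 h. MTT read at 570 nm; inhibition (%) = (OD compound − OD GalN control)/(OD blank − OD control) × 100; n = 3, mean ± SD.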

The nature of data set [3]: Cytoprotective activity in human embryo L02 cells assessed as inhibition of D-galactosamine-induced cytotoxicity at 6.25 ug/ml treated for 1 hr prior to D-galactosamine challenge measured after 48 hrs by MTT assay relative to control. It counts as functional. In short, it runs like this:
as §1

Data set [4] in a line: Cytoprotective activity in human embryo L02 cells assessed as inhibition of D-galactosamine-induced cytotoxicity at 3.13 ug/ml treated for 1 hr prior to D-galactosamine challenge measured after 48 hrs by MTT assay relative to control. The data set is classed as functional. In short, it runs like this:
as §1

Data set [5] is described as follows: Cytoprotective activity in human embryo L02 cells assessed as inhibition of D-galactosamine-induced cytotoxicity at 1.56 ug/ml treated for 1 hr prior to D-galactosamine challenge measured after 48 hrs by MTT assay relative to control. The data set is classed as functional. The essentials: as §1

By inhibition is commonly meant the relative decrease from the control value, in per cent. Consider `CC(C)[C@]1(CO)CC[C@@](C)([C@H]2[C@H](O)C[C@]3(C)[C@@H]2CC[C@@H]2[C@@]4(C)CC[C@H](O[C@@H]5O[C@H](CO)[C@@H](O)[C@H](O)[C@H]5O[C@@H]5O[C@H](CO)[C@@H](O)[C@H](O)[C@H]5O)C(C)(C)[C@@H]4CC[C@]23C)O1` [OPERCULINOSIDE A], for which the MNTC at 48 h in data set [1] stood at 12.5 µg/mL. The inhibition at 12.5 µg/mL in data set [2] is 46.7%. The inhibition at 6.25 µg/mL in data set [3] is -14.7%. Further, the inhibition at 3.13 µg/mL in data set [4] was -22.8%.

As to `CC(C)[C@]1(CO[C@@H]2O[C@H](CO)[C@@H](O)[C@H](O)[C@H]2O)CC[C@@](C)([C@H]2[C@H](O)C[C@]3(C)[C@@H]2CC[C@@H]2[C@@]4(C)CC[C@H](O[C@@H]5O[C@H](CO)[C@@H](O)[C@H](O)[C@H]5O[C@@H]5O[C@H](CO)[C@@H](O)[C@H](O)[C@H]5O)C(C)(C)[C@@H]4CC[C@]23C)O1` [OPERCULINOSIDE B], the MNTC at 48 h in data set [1] was found to be 100 µg/mL. The inhibition at 12.5 µg/mL in data set [2] is -6.9%. For the same compound, the inhibition at 6.25 µg/mL in data set [3] stood at 10.4%. Also, the inhibition at 3.13 µg/mL in data set [4] amounted to 3.5%.

In the case of `CC(C)(O)[C@@H]1CC[C@@](C)([C@H]2[C@H](O)C[C@]3(C)[C@@H]2CC[C@@H]2[C@@]4(C)CC[C@H](O[C@@H]5O[C@H](CO)[C@@H](O)[C@H](O)[C@H]5O[C@@H]5O[C@H](CO)[C@@H](O)[C@H](O)[C@H]5O)C(C)(C)[C@@H]4CC[C@]23C)O1` [OPERCULINOSIDE C], the MNTC at 48 h in data set [1] is 50 µg/mL. In addition, in data set [2], the inhibition at 12.5 µg/mL is 44.1%. The inhibition at 6.25 µg/mL in data set [3] was 69.5%. Besides, the inhibition at 3.13 µg/mL in data set [4] amounted to 16.7%.

Turning to `CC(C)(O[C@@H]1O[C@H](CO)[C@@H](O)[C@H](O)[C@H]1O)[C@@H]1CC[C@@](C)([C@H]2[C@H](O)C[C@]3(C)[C@@H]2CC[C@@H]2[C@@]4(C)CC[C@H](O[C@@H]5O[C@H](CO)[C@@H](O)[C@H](O)[C@H]5O[C@@H]5O[C@H](CO)[C@@H](O)[C@H](O)[C@H]5O)C(C)(C)[C@@H]4CC[C@]23C)O1` [OPERCULINOSIDE D], in data set [1], the MNTC at 48 h was determined as 100 µg/mL. Also, the inhibition at 12.5 µg/mL in data set [2] amounted to 22.2%. Moreover, in data set [3], the inhibition at 6.25 µg/mL was 6.3%. For the same compound, the inhibition at 3.13 µg/mL in data set [4] came to 5.5%.

Turning to `COc1cc(C2Oc3cc([C@H]4Oc5cc(O)cc(O)c5C(=O)[C@@H]4O)ccc3OC2CO)ccc1O` (stereo not given in full) [SILIBININ], the MNTC at 48 h in data set [1] stood at 6.25 µg/mL. In addition, the inhibition at 6.25 µg/mL in data set [3] is 28.2%. Besides, the inhibition at 3.13 µg/mL in data set [4] came to 33.4%. Besides, in data set [5], the inhibition at 1.56 µg/mL was 10.1%.
